Here are results for 20 molecules from ChEMBL document CHEMBL2086312, “Synthesis and biological evaluation of new 5-benzylated 4-oxo-3,4-dihydro-5H-pyridazino[4,5-b]indoles as PI3Kα inhibitors” (Eur J Med Chem, 2012).

Bounds are passed on as bounds.

By IC50 is commonly meant the concentration that gives 50% inhibition.

The test system of one test is Huh-7. The test can be described thus: Antiproliferative activity against human HuH7 cells incubated for 48 hrs by […] dye staining based assay. The format is functional, cell-based. The settings on record: Huh-7, 48 h. The method, boiled down: (§1)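 After 24 h attachment, they were exposed 48 h to increasing concentrations of 0.1 to 25. Cells were then fixed in cold 90% ethanol/5% acetic acid, nuclei were Hoechst-stained, and nuclei were counted by automated imaging.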

Another test concerns MDA-MB-231. The test can be described thus: Antiproliferative activity against human MDA-MB-231 cells incubated for 48 hrs by […] dye staining based assay. As to conditions: MDA-MB-231, 48 h. Format: functional, cell-based. The method, boiled down:
as §1

Test [1] can be described thus: Antiproliferative activity against human Skin fibroblasts incubated for 48 hrs by […] dye staining based assay. As to conditions: Skin fibroblast. The method, boiled down: (§2)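 Cells were grown per ECACC recommendations and seeded in triplicate at 2 × 10³ (HCT-116) or 4 × 10³ (other lines) per well. After 24 h attachment, they were exposed 48 h to increasing concentrations of 0.1 to 25. Cells were then fixed in cold 90% ethanol/5% acetic acid, nuclei were Hoechst-stained, and nuclei were counted by automated imaging.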

The test system of a further test is Caco-2. The experiment in a line: Antiproliferative activity against human Caco2 cells incubated for 48 hrs by […] dye staining based assay. The format is functional, cell-based. The settings on record: Caco-2, 48 h. The procedure, abridged:
as §1

The subject of another test is HCT-116. The test can be described thus: Antiproliferative activity against human HCT116 cells incubated for 48 hrs by […] dye staining based assay. The format is functional, cell-based. The settings on record: HCT-116, 48 h. The procedure, abridged:
as §2

The next test deals with NCI-H727. The test can be described thus: Antiproliferative activity against human NCI-H727 cells incubated for 48 hrs by […] dye staining based assay. The format is functional, cell-based. The settings on record: NCI-H727, 48 h. The method, boiled down:
as §2

A further test has as its system PC-3. The test can be described thus: Antiproliferative activity against human PC3 cells incubated for 48 hrs by […] dye staining based assay. Format: functional, cell-based. As to conditions: PC-3, 48 h. The method, boiled down:
as §2

For test [2], the target named is PI3-kinase p110-alpha/p85-alpha (Homo sapiens, UniProt P42336). The test can be described thus: Inhibition of PI3K p110alpha/p85alpha by fluorescence based immunoassay. The format is protein-complex assay. The method, boiled down: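 ADAPTA TR-FRET ADP-detection kinase assay. Detection used 6 nM Eu-anti-ADP antibody, 12 nM Alexa647-ADP tracer and 30 mM EDTA for 30 min. Read-out was excitation 340 nm with 665/615 nm emission ratio, converted to % conversion via an ATP–ADP titration curve.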
Sequence of PI3-kinase p110-alpha/p85-alpha (P27986 whole entry): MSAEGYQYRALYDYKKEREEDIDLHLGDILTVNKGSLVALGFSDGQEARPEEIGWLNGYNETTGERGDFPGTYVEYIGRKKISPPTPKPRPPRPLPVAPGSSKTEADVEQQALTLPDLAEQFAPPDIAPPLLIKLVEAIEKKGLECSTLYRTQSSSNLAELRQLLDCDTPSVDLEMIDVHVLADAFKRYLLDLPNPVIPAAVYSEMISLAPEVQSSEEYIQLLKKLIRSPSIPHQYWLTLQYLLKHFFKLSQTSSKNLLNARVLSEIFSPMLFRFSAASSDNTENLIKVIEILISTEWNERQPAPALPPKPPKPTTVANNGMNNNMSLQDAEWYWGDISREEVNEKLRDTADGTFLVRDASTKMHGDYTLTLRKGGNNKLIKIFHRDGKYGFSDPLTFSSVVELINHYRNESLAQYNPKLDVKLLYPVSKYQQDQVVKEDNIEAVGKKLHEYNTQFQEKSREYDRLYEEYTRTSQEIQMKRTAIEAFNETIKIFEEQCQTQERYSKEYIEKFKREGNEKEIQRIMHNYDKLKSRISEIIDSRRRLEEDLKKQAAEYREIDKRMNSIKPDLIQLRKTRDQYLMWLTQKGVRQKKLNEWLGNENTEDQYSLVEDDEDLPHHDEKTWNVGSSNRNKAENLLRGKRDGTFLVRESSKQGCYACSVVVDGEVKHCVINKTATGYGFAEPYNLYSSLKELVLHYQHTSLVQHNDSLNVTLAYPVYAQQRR
Sequence of PI3-kinase p110-alpha/p85-alpha (P42336 whole entry): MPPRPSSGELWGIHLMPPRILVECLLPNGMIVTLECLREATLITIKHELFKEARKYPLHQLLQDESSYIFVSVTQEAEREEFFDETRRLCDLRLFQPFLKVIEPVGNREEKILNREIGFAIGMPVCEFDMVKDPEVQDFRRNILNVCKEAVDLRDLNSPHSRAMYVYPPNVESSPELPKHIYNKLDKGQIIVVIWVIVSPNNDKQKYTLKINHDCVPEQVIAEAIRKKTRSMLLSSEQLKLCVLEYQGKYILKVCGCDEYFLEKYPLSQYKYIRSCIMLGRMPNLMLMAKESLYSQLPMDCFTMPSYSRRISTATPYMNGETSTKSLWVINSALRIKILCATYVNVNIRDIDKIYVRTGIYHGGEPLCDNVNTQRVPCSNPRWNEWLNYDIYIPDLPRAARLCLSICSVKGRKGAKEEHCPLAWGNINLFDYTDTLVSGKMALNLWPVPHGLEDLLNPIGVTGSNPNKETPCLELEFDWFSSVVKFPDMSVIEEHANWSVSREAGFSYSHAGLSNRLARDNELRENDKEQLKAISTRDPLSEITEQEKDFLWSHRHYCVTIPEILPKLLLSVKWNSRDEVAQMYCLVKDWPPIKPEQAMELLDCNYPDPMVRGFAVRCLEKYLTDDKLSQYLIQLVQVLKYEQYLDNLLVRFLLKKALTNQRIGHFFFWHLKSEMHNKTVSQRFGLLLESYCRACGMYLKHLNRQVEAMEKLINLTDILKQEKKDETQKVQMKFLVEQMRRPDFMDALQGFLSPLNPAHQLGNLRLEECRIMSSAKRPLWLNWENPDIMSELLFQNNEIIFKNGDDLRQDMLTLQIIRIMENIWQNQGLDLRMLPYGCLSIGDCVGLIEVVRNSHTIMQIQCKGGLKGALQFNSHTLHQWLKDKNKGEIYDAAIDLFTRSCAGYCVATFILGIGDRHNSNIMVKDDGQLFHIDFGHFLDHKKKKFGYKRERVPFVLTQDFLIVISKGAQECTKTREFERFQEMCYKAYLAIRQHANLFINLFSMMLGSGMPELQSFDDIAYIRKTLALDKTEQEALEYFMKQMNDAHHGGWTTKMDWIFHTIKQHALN

In test [3] the target is Cyclin-dependent kinase 5/CDK5 activator 1 (Homo sapiens, UniProt Q00535). The test can be described thus: Inhibition of human recombinant CDK5/P25 using myelin basic protein substrate. Format: protein-complex assay.
Sequence of Cyclin-dependent kinase 5/CDK5 activator 1 (Q00535 whole entry): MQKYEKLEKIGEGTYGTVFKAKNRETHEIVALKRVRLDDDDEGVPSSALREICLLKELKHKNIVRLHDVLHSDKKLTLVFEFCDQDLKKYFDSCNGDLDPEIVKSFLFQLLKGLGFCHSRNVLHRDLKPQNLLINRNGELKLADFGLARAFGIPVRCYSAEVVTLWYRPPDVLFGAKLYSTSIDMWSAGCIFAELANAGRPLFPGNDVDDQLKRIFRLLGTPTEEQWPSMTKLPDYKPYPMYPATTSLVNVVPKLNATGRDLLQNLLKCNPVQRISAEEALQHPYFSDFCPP
Sequence of Cyclin-dependent kinase 5/CDK5 activator 1 (Q15078 whole entry, further chain): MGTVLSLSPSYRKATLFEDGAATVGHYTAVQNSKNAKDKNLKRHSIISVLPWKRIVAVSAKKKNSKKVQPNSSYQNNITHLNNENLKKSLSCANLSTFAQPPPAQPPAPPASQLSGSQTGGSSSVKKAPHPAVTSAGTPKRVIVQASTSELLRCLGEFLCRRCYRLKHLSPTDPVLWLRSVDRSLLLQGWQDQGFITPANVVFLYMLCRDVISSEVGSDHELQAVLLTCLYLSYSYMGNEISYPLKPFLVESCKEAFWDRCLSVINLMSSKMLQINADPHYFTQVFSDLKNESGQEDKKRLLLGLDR
The target of test [4] is Dual specificity tyrosine-phosphorylation-regulated kinase 1A (Rattus norvegicus, UniProt Q63470). The test can be described thus: Inhibition of rat recombinant GST-tagged DYRK1A expressed in Escherichia coli using myelin basic protein substrate.
The target of test [5] is Phosphatidylinositol 4,5-bisphosphate 3-kinase catalytic subunit gamma isoform (Homo sapiens, UniProt P48736). The test can be described thus: Inhibition of PI3K p110gamma by fluorescence based immunoassay.
Sequence of Phosphatidylinositol 4,5-bisphosphate 3-kinase catalytic subunit gamma isoform (P48736 whole entry, looked up, canonical isoform): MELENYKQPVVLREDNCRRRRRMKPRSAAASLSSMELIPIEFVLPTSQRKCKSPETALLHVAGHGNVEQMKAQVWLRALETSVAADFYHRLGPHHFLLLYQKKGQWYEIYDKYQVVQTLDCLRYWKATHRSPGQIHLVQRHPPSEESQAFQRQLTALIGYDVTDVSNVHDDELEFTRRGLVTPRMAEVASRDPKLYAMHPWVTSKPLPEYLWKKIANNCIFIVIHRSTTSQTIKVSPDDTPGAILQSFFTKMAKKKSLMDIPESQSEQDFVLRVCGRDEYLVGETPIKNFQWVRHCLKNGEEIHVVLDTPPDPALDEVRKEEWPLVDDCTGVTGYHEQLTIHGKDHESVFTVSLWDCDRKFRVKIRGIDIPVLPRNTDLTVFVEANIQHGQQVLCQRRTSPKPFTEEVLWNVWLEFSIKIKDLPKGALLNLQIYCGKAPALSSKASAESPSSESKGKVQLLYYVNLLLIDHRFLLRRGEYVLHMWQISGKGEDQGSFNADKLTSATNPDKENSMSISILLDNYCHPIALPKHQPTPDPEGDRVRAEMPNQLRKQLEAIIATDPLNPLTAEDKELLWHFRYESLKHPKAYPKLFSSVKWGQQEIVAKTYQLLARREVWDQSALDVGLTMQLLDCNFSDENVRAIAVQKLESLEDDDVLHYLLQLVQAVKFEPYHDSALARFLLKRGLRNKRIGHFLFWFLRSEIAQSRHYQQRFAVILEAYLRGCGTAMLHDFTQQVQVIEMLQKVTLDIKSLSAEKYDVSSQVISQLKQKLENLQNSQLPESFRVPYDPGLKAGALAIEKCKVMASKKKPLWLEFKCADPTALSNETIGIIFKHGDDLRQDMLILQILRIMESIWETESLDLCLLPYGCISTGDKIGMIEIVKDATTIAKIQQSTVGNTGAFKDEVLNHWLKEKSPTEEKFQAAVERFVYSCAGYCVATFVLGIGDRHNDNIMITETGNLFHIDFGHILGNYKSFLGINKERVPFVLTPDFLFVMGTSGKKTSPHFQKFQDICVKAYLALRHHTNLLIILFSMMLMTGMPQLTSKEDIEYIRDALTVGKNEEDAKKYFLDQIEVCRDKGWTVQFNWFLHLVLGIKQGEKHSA

For the molecule `Cc1n[nH]c(=O)c2[nH]c3ccc(Br)cc3c12`, the concentration for half-maximal inhibition (IC50) was determined as 1.5 µM with Huh-7; 6 µM in the test with MDA-MB-231; 8 µM in test [1]; 2 µM in the test with Caco-2; 5 µM in the test with HCT-116; 3 µM with NCI-H727. In the test with PC-3, this molecule returned an IC50 of 3 µM.
With `Cc1n[nH]c(=O)c2[nH]c3ccc(F)cc3c12`, the IC50 in [2] was more than 10 µM; in the test on Huh-7 it was 1.5 µM; in the test on MDA-MB-231, 4 µM; in [3] it was more than 10 µM; in test [1] it was 10 µM; in the test with Caco-2, 4 µM. Moreover, the IC50 worked out at 5 µM in the test with HCT-116, 5.6 µM in test [4], 2 µM with NCI-H727 and 3 µM with PC-3.
Turning to `COc1ccc2[nH]c3c(=O)[nH]nc(C)c3c2c1`, the concentration for half-maximal inhibition (IC50) is more than 10 µM in test [2]; 3 µM in the test with Huh-7; 5 µM with MDA-MB-231; more than 10 µM in [3]; 20 µM in test [1]; 8 µM in the test with Caco-2. Besides, the IC50 is 15 µM in the test with HCT-116, 5 µM in test [4], 5 µM with NCI-H727 and 7 µM with PC-3.
On to `Cc1n[nH]c(=O)c2c1c1cc(Br)ccc1n2Cc1ccc([N+](=O)[O-])cc1`, for which the IC50 in test [2] is 6 µM; in the test with Huh-7, 1 µM; in the test with MDA-MB-231, 4 µM; in test [5] it was more than 10 µM; in [3], more than 10 µM; in test [1] it was 2 µM. Moreover, the half-inhibitory concentration (IC50) in the test with Caco-2 is 2 µM; in the test with HCT-116, 2 µM; in [4], more than 10 µM; in the test with NCI-H727 it was 1 µM; in the test on PC-3, 1.5 µM.
As for `Cc1n[nH]c(=O)c2c1c1cc(Br)ccc1n2Cc1cccc([N+](=O)[O-])c1`, the 50% inhibitory concentration (IC50) in test [2] is 5.1 µM; with Huh-7, 2 µM; in the test on MDA-MB-231 it was 5 µM; in test [5], 4.1 µM; in test [3], more than 10 µM; in test [1] it was 5 µM. The half-inhibitory concentration (IC50) was 3 µM with Caco-2; 4 µM in the test with HCT-116; more than 10 µM in test [4]; 4 µM in the test on NCI-H727; 5 µM in the test with PC-3.
With `Cc1n[nH]c(=O)c2c1c1cc(Br)ccc1n2Cc1ccc(C#N)cc1`, the IC50 in test [2] was 1.9 µM; in the test with Huh-7, 2 µM; in the test with MDA-MB-231 it was 4 µM; in [5], more than 10 µM; in test [3] it was more than 10 µM; in [1] it was 2 µM. Also, the half-inhibitory concentration (IC50) in the test on Caco-2 was 2 µM; in the test with HCT-116, 2 µM; in [4] it was more than 10 µM; in the test on NCI-H727, 3 µM; in the test with PC-3, 2 µM.
As for `Cc1n[nH]c(=O)c2c1c1cc(Br)ccc1n2Cc1cccc(C#N)c1`, the IC50 in test [2] is 0.091 µM; in the test on Huh-7, 2 µM; in the test on MDA-MB-231, 4 µM; in test [5] it was 0.295 µM; in test [3], more than 10 µM; in test [1], 4 µM. In addition, the concentration for half-maximal inhibition (IC50) was 2 µM in the test with Caco-2; 5 µM with HCT-116; more than 10 µM in test [4]; 4 µM in the test on NCI-H727; 2.5 µM with PC-3.
For the molecule `COc1ccc(Cn2c3ccc(Br)cc3c3c(C)n[nH]c(=O)c32)cc1`, the IC50 in test [2] was 1.5 µM; in the test on Huh-7, 1.5 µM; in the test on MDA-MB-231, 5 µM; in test [5], 5.2 µM; in test [3] it was more than 10 µM; in test [1], 4 µM. Moreover, the IC50 in the test on Caco-2 was 2 µM; with HCT-116 it was 4 µM; in test [4] it was more than 10 µM; with NCI-H727, 5 µM; in the test on PC-3, 2.5 µM.
Turning to `COc1cccc(Cn2c3ccc(Br)cc3c3c(C)n[nH]c(=O)c32)c1`, the IC50 in [2] is 1.5 µM; in the test with Huh-7 it was 2 µM; in the test with MDA-MB-231, 4 µM; in test [5], 2.2 µM; in test [3] it was more than 10 µM; in test [1] it was 3 µM. Also, the half-maximal inhibitory concentration (IC50) in the test with Caco-2 was 2 µM; in the test on HCT-116, 2 µM; in [4] it was more than 10 µM; in the test with NCI-H727, 5 µM; in the test with PC-3 it was 2 µM.
Turning to `Cc1n[nH]c(=O)c2c1c1cc(F)ccc1n2Cc1ccc([N+](=O)[O-])cc1`, the concentration for half-maximal inhibition (IC50) in test [2] was more than 10 µM; in the test on Huh-7, 5 µM; with MDA-MB-231, 2 µM; in test [3], more than 10 µM; in [1], more than 25 µM; in the test with Caco-2, 2 µM. Moreover, the IC50 is 5 µM in the test on HCT-116, more than 10 µM in test [4], 5 µM with NCI-H727 and 0.6 µM in the test on PC-3.
Turning to `Cc1n[nH]c(=O)c2c1c1cc(F)ccc1n2Cc1cccc([N+](=O)[O-])c1`, the half-maximal inhibitory concentration (IC50) in test [2] was more than 10 µM; in the test on Huh-7, 3 µM; in the test on MDA-MB-231, 0.8 µM; in test [3], more than 10 µM; in test [1], more than 25 µM; in the test on Caco-2, 2 µM. The IC50 was 4 µM with HCT-116, more than 10 µM in [4], 6 µM in the test with NCI-H727 and 0.7 µM in the test with PC-3.
`Cc1n[nH]c(=O)c2c1c1cc(F)ccc1n2Cc1ccc(C#N)cc1`: the IC50 in test [2] was more than 10 µM; with Huh-7 it was 3 µM; in the test on MDA-MB-231, 1.5 µM; in [3], more than 10 µM; in test [1], more than 25 µM; in the test with Caco-2, 2 µM. The concentration for half-maximal inhibition (IC50) in the test with HCT-116 was 5 µM; in test [4], more than 10 µM; in the test on NCI-H727 it was 4 µM; with PC-3, 1 µM.
For `Cc1n[nH]c(=O)c2c1c1cc(F)ccc1n2Cc1cccc(C#N)c1`, the concentration for half-maximal inhibition (IC50) is 5 µM in test [2]; 3 µM with Huh-7; 12 µM in the test on MDA-MB-231; more than 10 µM in [3]; 8 µM in test [1]; 2 µM with Caco-2. Besides, the concentration for half-maximal inhibition (IC50) is 6 µM with HCT-116, more than 10 µM in test [4], 6 µM in the test with NCI-H727 and 4 µM with PC-3.
As to `COc1ccc(Cn2c3ccc(F)cc3c3c(C)n[nH]c(=O)c32)cc1`, the IC50 in test [2] is 4.2 µM; in the test on Huh-7, 1 µM; with MDA-MB-231 it was 2 µM; in test [3] it was more than 10 µM; in [1] it was 5 µM; with Caco-2, 2 µM. Moreover, the concentration for half-maximal inhibition (IC50) is 2 µM with HCT-116, more than 10 µM in test [4], 3 µM in the test on NCI-H727 and 2.5 µM in the test with PC-3.
Regarding `COc1cccc(Cn2c3ccc(F)cc3c3c(C)n[nH]c(=O)c32)c1`, the IC50 in [2] was more than 10 µM; in the test on Huh-7 it was 1.5 µM; in the test with MDA-MB-231 it was 0.9 µM; in test [3], more than 10 µM; in test [1] it was more than 25 µM; with Caco-2 it was 2 µM. The half-inhibitory concentration (IC50) is 4 µM in the test with HCT-116, more than 10 µM in test [4], 2 µM in the test on NCI-H727 and 0.4 µM in the test on PC-3.
On to `COc1ccc2c(c1)c1c(C)n[nH]c(=O)c1n2Cc1ccc([N+](=O)[O-])cc1`, for which the IC50 was 2.6 µM in test [2]; 3 µM with Huh-7; 2 µM in the test with MDA-MB-231; more than 10 µM in test [3]; 4 µM in test [1]; 5 µM in the test with Caco-2. In addition, the half-maximal inhibitory concentration (IC50) was 5 µM with HCT-116, more than 10 µM in [4], 2.5 µM in the test on NCI-H727 and 3 µM in the test with PC-3.
For the molecule `COc1ccc2c(c1)c1c(C)n[nH]c(=O)c1n2Cc1cccc(C#N)c1`, the IC50 in test [2] was 3.3 µM; in the test on Huh-7 it was 2 µM; in the test on MDA-MB-231 it was 3 µM; in [3], more than 10 µM; in [1], 5 µM; in the test with Caco-2 it was 3 µM. Besides, the IC50 with HCT-116 was 5 µM; in test [4], more than 10 µM; in the test with NCI-H727 it was 4 µM; in the test with PC-3, 2 µM.
`COc1ccc(Cn2c3ccc(OC)cc3c3c(C)n[nH]c(=O)c32)cc1`: the 50% inhibitory concentration (IC50) in test [2], in test [3] and in test [4] was more than 10 µM throughout.
Regarding `COc1cccc(Cn2c3ccc(OC)cc3c3c(C)n[nH]c(=O)c32)c1`, the IC50 in test [2] was 6.3 µM; with Huh-7, 1 µM; with MDA-MB-231, 3 µM; in test [3] it was more than 10 µM; in test [1], 1 µM; with Caco-2 it was 2 µM. The IC50 with HCT-116 is 2 µM; in [4] it was more than 10 µM; with NCI-H727, 3 µM; with PC-3, 2.5 µM.
Regarding `CC[C@H](CO)Nc1nc(NCc2ccccc2)c2ncn(C(C)C)c2n1` [SELICICLIB], the IC50 in test [1] was more than 25 µM; in the test on HCT-116 it was 7 µM; with NCI-H727, 20 µM; in the test on PC-3 it was 10 µM.
